Data as given in ChEMBL document CHEMBL3392993, “Identification of indole-3-carboxylic acids as non-ATP-competitive Polo-like kinase 1 (Plk1) inhibitors” (Bioorg Med Chem Lett, 2015).
Activity calls are given as the source filed them. The calls are words filed in the database; no cut-off is given here.

Experiments:
HeLa [1] = experiment: Antiproliferative activity against human HeLa cells assessed as growth inhibition after 72 hrs by MTT assay
MCF7 = experiment: Antiproliferative activity against human MCF7 cells assessed as growth inhibition after 72 hrs by MTT assay; details: MCF7, 72 h
HeLa [2] = experiment: Induction of apoptosis in human HeLa cells assessed as apoptotic cells at 1 uM after 24 hrs using annexin V/propidium iodide double staining by flow cytometry (reference value: 4.4 %); type: functional
HeLa [3] = experiment: Induction of apoptosis in human HeLa cells assessed as increase in cleaved caspase-3 level at 1 uM after 24 to 48 hrs by Western blot analysis; type: functional, cell-based
Summary of the method: (§1)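 HeLa cells exposed to 1 µM for 24 h, with treatment continued to 48 h. Cell proteins analysed by western blot for PARP, total Caspase-3 and its cleaved active form.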

[4] = biological target: Serine/threonine-protein kinase PLK3 (Homo sapiens, UniProt Q9H4B4); experiment: Inhibition of recombinant Plk3 (unknown origin)
HeLa [5] = experiment: Induction of apoptosis in human HeLa cells assessed as PARP cleavage at 1 uM after 24 to 48 hrs by Western blot analysis; type: functional, cell-based; summary of the method: as §1
[6] = biological target: Serine/threonine-protein kinase PLK2 (Homo sapiens, UniProt Q9NYY3); experiment: Inhibition of recombinant Plk2 (unknown origin)
Chain of Serine/threonine-protein kinase PLK2 (Q9NYY3 whole entry): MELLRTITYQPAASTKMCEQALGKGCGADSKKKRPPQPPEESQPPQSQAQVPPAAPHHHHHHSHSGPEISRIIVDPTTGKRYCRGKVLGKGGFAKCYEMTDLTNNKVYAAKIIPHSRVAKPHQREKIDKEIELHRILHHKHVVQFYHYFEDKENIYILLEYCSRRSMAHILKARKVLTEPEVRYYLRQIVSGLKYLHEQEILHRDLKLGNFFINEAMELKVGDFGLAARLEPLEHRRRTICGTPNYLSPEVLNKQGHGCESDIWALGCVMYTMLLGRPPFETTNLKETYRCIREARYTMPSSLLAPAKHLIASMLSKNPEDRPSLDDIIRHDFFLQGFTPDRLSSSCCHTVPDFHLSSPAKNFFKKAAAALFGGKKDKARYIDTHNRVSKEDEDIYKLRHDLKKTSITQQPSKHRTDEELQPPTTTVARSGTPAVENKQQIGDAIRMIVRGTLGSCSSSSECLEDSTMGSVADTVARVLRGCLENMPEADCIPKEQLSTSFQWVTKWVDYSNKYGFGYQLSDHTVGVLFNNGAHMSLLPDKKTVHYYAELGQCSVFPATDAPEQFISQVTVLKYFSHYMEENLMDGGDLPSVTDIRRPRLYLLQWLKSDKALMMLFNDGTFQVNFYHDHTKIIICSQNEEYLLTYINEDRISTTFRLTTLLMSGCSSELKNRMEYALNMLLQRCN

Chain of Serine/threonine-protein kinase PLK3 (Q9H4B4 whole entry): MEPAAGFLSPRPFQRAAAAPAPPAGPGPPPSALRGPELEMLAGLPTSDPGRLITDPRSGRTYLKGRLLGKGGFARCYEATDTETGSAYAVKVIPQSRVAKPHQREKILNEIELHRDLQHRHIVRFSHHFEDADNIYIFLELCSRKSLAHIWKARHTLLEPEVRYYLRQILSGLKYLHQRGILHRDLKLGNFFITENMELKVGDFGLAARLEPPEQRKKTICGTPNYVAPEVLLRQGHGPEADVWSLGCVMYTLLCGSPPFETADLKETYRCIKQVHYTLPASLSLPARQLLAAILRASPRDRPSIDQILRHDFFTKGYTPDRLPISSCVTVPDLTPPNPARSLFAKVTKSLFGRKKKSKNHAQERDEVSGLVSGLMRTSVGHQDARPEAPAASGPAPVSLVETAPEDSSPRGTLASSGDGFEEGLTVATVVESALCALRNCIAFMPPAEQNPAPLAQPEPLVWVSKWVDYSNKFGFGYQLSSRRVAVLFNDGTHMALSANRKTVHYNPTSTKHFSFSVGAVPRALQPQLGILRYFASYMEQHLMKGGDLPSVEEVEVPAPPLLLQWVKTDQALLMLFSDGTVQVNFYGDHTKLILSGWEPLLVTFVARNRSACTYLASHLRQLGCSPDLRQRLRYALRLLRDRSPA

Row | Structure (SMILES) | IC50 (HeLa [1]) [µM] | IC50 (MCF7) [µM] | Activity (HeLa [2]) [%] | Activity (HeLa [3]) | IC50 [4] [µM] | Activity (HeLa [5]) | IC50 [6] [µM]
1 | O=C(O)c1cn(CC(O)CN2CCCCC2)c2ccccc12 (racemic) | 4.92 | 5.33 |  |  |  |  | 
2 | O=C(O)CCc1cn(CC(O)CN2CCCCC2)c2ccccc12 (racemic) | > 10 | 8.79 |  |  |  |  | 
3 | O=C(O)c1cn(CC(O)CN2CCCC2)c2ccccc12 (racemic) | 7.34 | > 10 |  |  |  |  | 
4 | CCN(CC)CC(O)Cn1cc(CC(=O)O)c2ccccc21 (racemic) | 6.63 | 3.16 |  |  |  |  | 
5 | CN1CCN(CC(O)Cn2cc(CC(=O)O)c3ccccc32)CC1 (racemic) | 3.97 | 2.44 |  |  |  |  | 
6 | O=C(O)Cc1cn(CC(O)CN2CCCC2)c2ccccc12 (racemic) | 0.72 | 1.15 | 12.7 | Active | > 50 | Active | > 50
7 | O=C(O)Cc1cn(CC(O)CN2CCCCC2)c2ccccc12 (racemic) | 0.97 | 1.89 |  |  |  |  | 
8 | CN1CCN(CC(O)Cn2cc(C(=O)O)c3ccccc32)CC1 (racemic) | > 10 | > 10 |  |  |  |  | 
9 | CC1=CC(=O)C(C(C)C)=CC1=O [THYMOQUINONE] | 2.06 | 6.19 |  |  | > 50 |  | 14.7
10 | O=C(O)CCc1cn(CC(O)CN2CCCC2)c2ccccc12 (racemic) | 4.95 | > 10 |  |  |  |  | 
11 | CCN(CC)CC(O)Cn1cc(C(=O)O)c2ccccc21 (racemic) | 6.72 | 4.37 |  |  |  |  | 
12 | O=C(O)Cc1cn(CC(O)CN2CCOCC2)c2ccccc12 (racemic) | 2.13 | > 10 |  |  |  |  | 
